From ChEMBL document CHEMBL4840303, “Design, synthesis, biological evaluation and pharmacophore model analysis of novel tetrahydropyrrolo[3,4-c]pyrazol derivatives as potential TRKs inhibitors” (Eur J Med Chem, 2021)

How the values were obtained:
[1] = tested on: KM12; assay: Induction of apoptosis in human KM12 cells assessed as necrotic cells at 250 nM measured after 48 hrs by AnnexinV-FITC/PI staining based flowcytometry assay relative to control; format: functional
Method in brief: (§1)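 10^5 cells in Annexin V binding buffer stained with FITC-Annexin V and PI for 10 min at room temperature in the dark, diluted with PBS and analysed by flow cytometry (FITC 494/518 nm, PI 535/617 nm).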

[2] = tested on: KM12; assay: Cell cycle arrest in human KM12 cells assessed as accumulation of cells at less G1 phase at 125 nM measured after 48 hrs by AnnexinV-FITC/PI staining based flowcytometry method relative to control; format: functional
[3] = Stability in human plasma assessed as compound remaining incubated for 0 mins by LC-MS/MS analysis; format: ADME, cell-free; conditions: read-out: Stability
Method in brief: (§2)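 Pooled frozen human plasma thawed at 37 °C, centrifuged to remove clots, pH adjusted to 7.4 if required. Spiked to 2 µM final (from 100 µM dosing solution), in duplicate, incubated at 37 °C in a water bath. Sampled at 0, 10, 30, 60 and 120 min, quenched with acetonitrile stop solution containing internal standards, centrifuged, and supernatant analysed by LC-MS/MS for percent remaining.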

[4] = target: Serine/threonine-protein kinase TBK1 (Homo sapiens) (UniProt Q9UHD2); assay: Inhibition of recombinant GST-tagged full length human TBK1 expressed in baculovirus expression system at 1 uM measured by select screen assay relative to control
Sequence of Serine/threonine-protein kinase TBK1 (Homo sapiens) (Q9UHD2 whole entry): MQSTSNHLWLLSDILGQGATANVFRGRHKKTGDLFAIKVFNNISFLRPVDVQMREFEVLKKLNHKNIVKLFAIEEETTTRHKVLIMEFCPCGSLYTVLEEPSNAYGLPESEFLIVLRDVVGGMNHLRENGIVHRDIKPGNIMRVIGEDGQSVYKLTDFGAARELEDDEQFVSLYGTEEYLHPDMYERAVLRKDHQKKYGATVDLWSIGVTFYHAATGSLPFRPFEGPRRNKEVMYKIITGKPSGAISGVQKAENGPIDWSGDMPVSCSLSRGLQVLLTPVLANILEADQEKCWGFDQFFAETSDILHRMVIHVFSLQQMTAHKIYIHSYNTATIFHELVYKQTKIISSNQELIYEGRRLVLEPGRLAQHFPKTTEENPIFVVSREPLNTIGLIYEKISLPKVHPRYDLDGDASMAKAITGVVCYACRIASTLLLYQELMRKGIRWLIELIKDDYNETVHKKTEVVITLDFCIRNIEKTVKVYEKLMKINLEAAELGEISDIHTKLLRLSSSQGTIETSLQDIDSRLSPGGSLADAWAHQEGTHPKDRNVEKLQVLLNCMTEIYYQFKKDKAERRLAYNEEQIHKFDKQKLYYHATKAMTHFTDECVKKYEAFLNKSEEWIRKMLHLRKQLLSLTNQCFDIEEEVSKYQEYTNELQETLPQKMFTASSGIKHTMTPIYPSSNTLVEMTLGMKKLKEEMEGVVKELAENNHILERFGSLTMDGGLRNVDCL
Method in brief: (§3)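 Single-concentration profiling at 1.0 µM in a 28-kinase SelectScreen panel; percent inhibition reported.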

[5] = tested on: KM12; assay: Cell cycle arrest in human KM12 cells assessed as accumulation of cells at less G1 phase at 1000 nM measured after 48 hrs by AnnexinV-FITC/PI staining based flowcytometry method relative to control; format: functional
[6] = tested on: KM12; assay: Cell cycle arrest in human KM12 cells assessed as accumulation of cells at greater G1 phase at 1000 nM measured after 48 hrs by AnnexinV-FITC/PI staining based flowcytometry method relative to control; format: functional
[7] = target: Epidermal growth factor receptor (Homo sapiens) (UniProt P00533); assay: Inhibition of recombinant GST-tagged human EGFR (668 to 1210) expressed in baculovirus expression system at 1 uM measured by select screen assay relative to control; method in brief: as §3
[8] = tested on: KM12; assay: Cell cycle arrest in human KM12 cells assessed as accumulation of cells at greater G1 phase at 250 nM measured after 48 hrs by AnnexinV-FITC/PI staining based flowcytometry method relative to control; format: functional
[9] = tested on: KM12; assay: Induction of apoptosis in human KM12 cells assessed as viable cells at 125 nM measured after 48 hrs by AnnexinV-FITC/PI staining based flowcytometry assay relative to control; format: functional; conditions: read-out: Activity; method in brief: as §1
[10] = Stability in human liver microsomes assessed as compound remaining in presence of NADPH at 100 uM measured after 60 mins by LC-MS/MS analysis; format: ADME, Microsome; conditions: read-out: Stability
Method in brief: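 Human liver microsomes diluted to 0.59 mg/mL working solution in 100 mM potassium phosphate, prewarmed 10 min at 37 °C; compound added from a 100 µM working solution. NADPH (in 10 mM MgCl2) added to one plate, buffer instead in no-cofactor control. Incubated at 37 °C, quenched at 5, 15, 30, 45, 60 min, centrifuged, analysed by LC-MS/MS.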

[11] = tested on: THLE-2; assay: cells; conditions: Homo sapiens, THLE-2, 72 h
[12] = tested on: KM12; assay: Induction of apoptosis in human KM12 cells assessed as late apoptotic cells at 500 nM measured after 48 hrs by AnnexinV-FITC/PI staining based flowcytometry assay relative to control; format: functional
Method in brief: (§4)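 They were detached with trypsin, washed twice in PBS, and 10^5 cells were suspended in Annexin V binding buffer. Cells were stained with FITC-Annexin V and PI for 10 min at room temperature in the dark, diluted with PBS and analysed by flow cytometry.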

[13] = target: Serine/threonine-protein kinase PLK4 (Homo sapiens) (UniProt O00444); assay: Inhibition of recombinant GST-tagged human PLK4 expressed in baculovirus expression system at 1 uM measured by select screen assay relative to control; method in brief: as §3
[14] = tested on: KM12; assay: Induction of apoptosis in human KM12 cells assessed as late apoptotic cells at 250 nM measured after 48 hrs by AnnexinV-FITC/PI staining based flowcytometry assay relative to control; format: functional; method in brief: as §4
[15] = target: Tyrosine-protein kinase JAK2 (Homo sapiens) (UniProt O60674); assay: Inhibition of recombinant GST-tagged human JAK2 expressed in baculovirus expression system at 1 uM measured by select screen assay relative to control; method in brief: as §3
Sequence of Tyrosine-protein kinase JAK2 (Homo sapiens) (O60674 whole entry): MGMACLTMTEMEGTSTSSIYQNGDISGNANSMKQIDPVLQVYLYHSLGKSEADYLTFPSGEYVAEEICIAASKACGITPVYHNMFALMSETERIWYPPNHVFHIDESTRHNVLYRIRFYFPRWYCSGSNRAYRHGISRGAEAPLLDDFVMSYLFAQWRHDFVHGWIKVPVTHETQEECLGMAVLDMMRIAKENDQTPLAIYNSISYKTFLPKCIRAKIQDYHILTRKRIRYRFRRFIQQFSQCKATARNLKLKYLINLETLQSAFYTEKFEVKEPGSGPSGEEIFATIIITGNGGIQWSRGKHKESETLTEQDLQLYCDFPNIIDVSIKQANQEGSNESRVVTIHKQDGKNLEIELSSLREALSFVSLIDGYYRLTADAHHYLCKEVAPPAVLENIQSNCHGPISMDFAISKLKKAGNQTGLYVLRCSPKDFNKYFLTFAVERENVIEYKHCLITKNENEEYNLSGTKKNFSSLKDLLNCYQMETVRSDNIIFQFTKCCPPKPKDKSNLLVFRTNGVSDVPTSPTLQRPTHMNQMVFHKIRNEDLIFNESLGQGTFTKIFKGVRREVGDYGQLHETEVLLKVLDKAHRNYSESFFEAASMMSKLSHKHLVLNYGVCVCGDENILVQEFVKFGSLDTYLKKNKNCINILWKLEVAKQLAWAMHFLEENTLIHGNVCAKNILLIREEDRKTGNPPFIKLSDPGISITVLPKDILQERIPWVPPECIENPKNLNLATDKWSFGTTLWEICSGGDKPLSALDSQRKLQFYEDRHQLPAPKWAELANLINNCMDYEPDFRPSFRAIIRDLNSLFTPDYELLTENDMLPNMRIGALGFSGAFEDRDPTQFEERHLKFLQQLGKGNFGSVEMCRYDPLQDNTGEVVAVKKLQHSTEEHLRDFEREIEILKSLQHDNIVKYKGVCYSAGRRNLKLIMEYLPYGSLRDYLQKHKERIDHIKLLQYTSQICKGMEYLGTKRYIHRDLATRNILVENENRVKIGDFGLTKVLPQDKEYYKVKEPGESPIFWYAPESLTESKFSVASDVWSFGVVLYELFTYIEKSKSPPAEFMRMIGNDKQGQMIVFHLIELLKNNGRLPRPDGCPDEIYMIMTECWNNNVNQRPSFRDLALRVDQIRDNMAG

[16] = target: RAF proto-oncogene serine/threonine-protein kinase (Homo sapiens) (UniProt P04049); assay: Inhibition of recombinant GST-tagged human RAF1 expressed in baculovirus expression system at 1 uM measured by select screen assay relative to control; method in brief: as §3
Sequence of RAF proto-oncogene serine/threonine-protein kinase (Homo sapiens) (P04049 whole entry): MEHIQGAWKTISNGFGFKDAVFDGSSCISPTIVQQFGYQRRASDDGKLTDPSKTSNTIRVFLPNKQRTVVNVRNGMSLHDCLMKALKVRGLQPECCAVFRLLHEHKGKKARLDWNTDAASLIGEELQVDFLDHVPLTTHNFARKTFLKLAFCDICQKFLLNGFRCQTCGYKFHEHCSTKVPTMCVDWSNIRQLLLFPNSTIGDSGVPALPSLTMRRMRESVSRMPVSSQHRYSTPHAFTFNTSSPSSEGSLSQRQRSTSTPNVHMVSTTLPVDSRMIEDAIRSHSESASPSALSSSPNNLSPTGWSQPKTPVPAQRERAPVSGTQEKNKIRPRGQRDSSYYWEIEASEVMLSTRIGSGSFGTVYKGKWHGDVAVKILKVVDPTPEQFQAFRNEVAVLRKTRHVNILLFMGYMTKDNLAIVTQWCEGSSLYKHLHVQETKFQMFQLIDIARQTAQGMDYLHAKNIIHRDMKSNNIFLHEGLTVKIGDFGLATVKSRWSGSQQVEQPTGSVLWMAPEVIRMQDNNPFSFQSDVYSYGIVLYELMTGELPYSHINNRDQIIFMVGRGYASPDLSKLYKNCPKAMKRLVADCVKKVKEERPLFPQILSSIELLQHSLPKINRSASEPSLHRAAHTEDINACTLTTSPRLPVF

[17] = tested on: KM12; assay: Induction of apoptosis in human KM12 cells assessed as necrotic cells at 62.5 nM measured after 48 hrs by AnnexinV-FITC/PI staining based flowcytometry assay relative to control; format: functional; method in brief: as §1
[18] = tested on: KM12; assay: Cell cycle arrest in human KM12 cells assessed as accumulation of cells at G1 phase at 250 nM measured after 48 hrs by AnnexinV-FITC/PI staining based flowcytometry method relative to control; format: functional
[19] = tested on: KM12; assay: Cell cycle arrest in human KM12 cells assessed as accumulation of cells at G1 phase at 500 nM measured after 48 hrs by AnnexinV-FITC/PI staining based flowcytometry method relative to control; format: functional
[20] = Half life in Sprague dawley rat at 1 mg/kg, iv; format: ADME, organism-based; conditions: in vivo
Method in brief: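 Blood was collected into heparin tubes at specified time points and centrifuged at once (4 °C, 4000 rpm, 20 min). Plasma levels were quantified by LC-MS/MS. Parameters came from noncompartmental analysis.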

[21] = tested on: KM12; assay: Cell cycle arrest in human KM12 cells assessed as accumulation of cells at greater G1 phase at 62.5 nM measured after 48 hrs by AnnexinV-FITC/PI staining based flowcytometry method relative to control; format: functional
[22] = target: Hepatocyte growth factor receptor (Homo sapiens) (UniProt P08581); assay: Inhibition of recombinant His-tagged human MET expressed in baculovirus expression system at 1 uM measured by select screen assay relative to control; method in brief: as §3
Sequence of Hepatocyte growth factor receptor (Homo sapiens) (P08581 whole entry): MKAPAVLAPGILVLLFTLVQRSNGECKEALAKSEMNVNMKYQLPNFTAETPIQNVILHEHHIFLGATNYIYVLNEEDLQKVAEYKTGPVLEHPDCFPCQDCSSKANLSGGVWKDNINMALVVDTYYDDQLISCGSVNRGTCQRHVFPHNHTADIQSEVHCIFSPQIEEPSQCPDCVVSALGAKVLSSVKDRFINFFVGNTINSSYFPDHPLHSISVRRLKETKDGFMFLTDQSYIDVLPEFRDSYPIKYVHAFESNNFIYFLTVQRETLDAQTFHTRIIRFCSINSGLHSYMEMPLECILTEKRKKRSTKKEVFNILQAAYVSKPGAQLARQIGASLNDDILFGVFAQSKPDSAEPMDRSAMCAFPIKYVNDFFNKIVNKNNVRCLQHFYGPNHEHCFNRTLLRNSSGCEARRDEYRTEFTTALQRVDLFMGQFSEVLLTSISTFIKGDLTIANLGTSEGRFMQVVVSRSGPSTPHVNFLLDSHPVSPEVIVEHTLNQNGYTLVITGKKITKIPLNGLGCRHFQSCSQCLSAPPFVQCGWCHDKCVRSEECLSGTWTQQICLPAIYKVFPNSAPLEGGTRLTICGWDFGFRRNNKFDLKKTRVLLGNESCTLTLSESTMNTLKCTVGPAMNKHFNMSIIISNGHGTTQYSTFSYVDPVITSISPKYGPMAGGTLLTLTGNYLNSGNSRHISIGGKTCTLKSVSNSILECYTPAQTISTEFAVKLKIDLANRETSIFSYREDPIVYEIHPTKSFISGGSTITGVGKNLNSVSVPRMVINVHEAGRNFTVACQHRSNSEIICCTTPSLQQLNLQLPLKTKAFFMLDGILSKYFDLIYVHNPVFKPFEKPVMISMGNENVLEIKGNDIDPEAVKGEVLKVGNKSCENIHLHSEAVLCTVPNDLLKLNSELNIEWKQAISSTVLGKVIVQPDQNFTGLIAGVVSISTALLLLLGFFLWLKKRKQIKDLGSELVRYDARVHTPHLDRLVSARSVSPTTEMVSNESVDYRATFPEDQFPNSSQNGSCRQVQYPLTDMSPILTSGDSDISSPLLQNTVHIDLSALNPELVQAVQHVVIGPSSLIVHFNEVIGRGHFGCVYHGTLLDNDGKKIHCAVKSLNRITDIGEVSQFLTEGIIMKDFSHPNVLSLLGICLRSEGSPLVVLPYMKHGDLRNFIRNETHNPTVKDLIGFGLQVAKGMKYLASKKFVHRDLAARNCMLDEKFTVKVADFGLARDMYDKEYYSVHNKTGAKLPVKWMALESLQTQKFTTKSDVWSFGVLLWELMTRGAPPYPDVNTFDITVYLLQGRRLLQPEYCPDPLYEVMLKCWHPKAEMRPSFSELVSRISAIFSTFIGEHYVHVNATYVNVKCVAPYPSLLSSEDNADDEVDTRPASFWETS

[23] = target: Aurora kinase A (Homo sapiens) (UniProt O14965); assay: Inhibition of recombinant His-tagged full length human Aurora A expressed in baculovirus expression system at 1 uM measured by select screen assay relative to control; method in brief: as §3
Sequence of Aurora kinase A (Homo sapiens) (O14965 whole entry): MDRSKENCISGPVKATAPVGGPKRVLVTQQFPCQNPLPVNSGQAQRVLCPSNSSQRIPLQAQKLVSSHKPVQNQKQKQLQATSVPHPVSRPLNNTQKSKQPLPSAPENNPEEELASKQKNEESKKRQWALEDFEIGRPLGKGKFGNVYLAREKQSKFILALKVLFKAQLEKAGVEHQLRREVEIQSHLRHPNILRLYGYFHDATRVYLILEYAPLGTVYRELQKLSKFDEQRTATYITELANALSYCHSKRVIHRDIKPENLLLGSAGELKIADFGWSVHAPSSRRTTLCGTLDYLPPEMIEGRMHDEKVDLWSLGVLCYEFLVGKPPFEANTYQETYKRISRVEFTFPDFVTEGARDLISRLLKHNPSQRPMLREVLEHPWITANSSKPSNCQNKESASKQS

[24] = tested on: KM12; assay: Cell cycle arrest in human KM12 cells assessed as accumulation of cells at G2 phase at 250 nM measured after 48 hrs by AnnexinV-FITC/PI staining based flowcytometry method relative to control; format: functional
[25] = tested on: KM12; assay: cells; conditions: Homo sapiens, KM12, 72 h
[26] = Stability in human plasma assessed as compound remaining incubated for 120 mins by LC-MS/MS analysis; format: ADME, cell-free; conditions: read-out: Stability; method in brief: as §2
[27] = tested on: KM12; assay: Cell cycle arrest in human KM12 cells assessed as accumulation of cells at G2 phase at 125 nM measured after 48 hrs by AnnexinV-FITC/PI staining based flowcytometry method relative to control; format: functional
[28] = Stability in human plasma assessed as compound remaining incubated for 60 mins by LC-MS/MS analysis; format: ADME, cell-free; conditions: read-out: Stability; method in brief: as §2

CN1CCN(c2ccc(C(=O)Nc3n[nH]c4c3CN(Cc3cc(F)cc(F)c3)C4(C)C)cc2)CC1
Activity [1]: 0.04% | Activity [2]: 7.36% | remaining at 0 h [3]: 100% | inhibition [4]: 7% | Activity [5]: 7.77% | Activity [6]: 1.59% | inhibition [7]: 4% | Activity [8]: 1.26% | viability at 0.125 µM [9]: 63.5% | remaining at 1 h, 100 µM [10]: 22.4% | IC50 [11]: > 100 µM | Activity [12]: 39.1% | inhibition [13]: 0% | Activity [14]: 36.84% | inhibition [15]: 76% | inhibition [16]: 11% | Activity [17]: 0.03% | Activity [18]: 74% | Activity [19]: 73.9% | half-life [20]: 1.51 h | Activity [21]: 4.25% | inhibition [22]: 6% | inhibition [23]: 11% | Activity [24]: 9.26% | IC50 [25]: 0.082 µM | remaining at 2 h [26]: 101% | Activity [27]: 11.5% | remaining at 1 h [28]: 99.2%
